Values after ≈ are worked out from the molar mass of the structure shown.
Experiments:
[1] = test system: Mycobacterium tuberculosis; experiment: Antimicrobial activity against Mycobacterium tuberculosis H37Rv by two-fold serial dilution method; type: functional
Method in brief: (§1)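 Classical test-tube successive two-fold dilution in Youmans' modification of Proskauer and Beck liquid medium with 10% bovine serum. Inocula from 14-day-old cultures. Compounds dissolved in ethylene glycol (stock 10 mg/mL), diluted in medium to 0.75–100 µg/mL. Incubated at 37 °C. MIC is the lowest concentration inhibiting growth relative to a compound-free control.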

[2] = test system: Mycobacterium tuberculosis; experiment: Antimicrobial activity against Mycobacterium tuberculosis Spec. 192 by two-fold serial dilution method; type: functional; method in brief: as §1
[3] = test system: Mycobacterium tuberculosis; experiment: Antimicrobial activity against Mycobacterium tuberculosis Spec. 210 by two-fold serial dilution method; type: functional; method in brief: as §1
A549 = experiment: Cytotoxicity against human A549 cells assessed as growth inhibition after 120 hrs by MTT assay; type: functional, cell-based; settings: A549, 120 h
Method in brief: (§2)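 A549 cells were seeded at 4x10^3/well in RPMI1640 with 10% FBS and penicillin/streptomycin and attached overnight. Compounds were added from DMSO stocks at 200-fold concentration, with DMSO-only controls, and cells were exposed continuously for 120 h at 37 °C in 5% CO2. MTT (4 mg/mL in PBS) was added for 4 h, formazan dissolved in DMSO, and A540 read versus untreated cells. IC50 was taken as 50% growth inhibition; at least two independent experiments in duplicate.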

LLC-PK1 = experiment: Cytotoxicity against pig LLC-PK1 cells assessed as growth inhibition after 120 hrs by MTT assay; type: cell-based; settings: Sus scrofa, LLC-PK1, 120 h
Method in brief: as §2, with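 “LLC-PK1” for “A549”, “1.25x10^4/well” for “4x10^3/well”, “Medium 199” for “RPMI1640”, “3%” for “10%”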

With `Cc1cc2nc(-c3cc(-c4ccccc4)ccn3)[nH]c2cc1C` the MIC [1] was 25 µg/mL (≈ 83.5 µM), the MIC [2] was 12.5 µg/mL (≈ 41.8 µM) and the MIC [3] was 12.5 µg/mL (≈ 41.8 µM).

With `Clc1cc2nc(CCC3CCCCC3)[nH]c2cc1Cl` the IC50 (A549) was 11.1 µM, the MIC [1] was 0.75 µg/mL (≈ 2.52 µM) and the MIC [2] was 0.75 µg/mL (≈ 2.52 µM). The MIC [3] was 0.75 µg/mL (≈ 2.52 µM) and the IC50 (LLC-PK1) was 9.62 µM.

Work on `c1ccc(-c2ccnc(-c3nc4ccccc4[nH]3)c2)cc1` yielded an MIC [1] of 12.5 µg/mL (≈ 46.1 µM), an MIC [2] of 6.2 µg/mL (≈ 22.9 µM) and an MIC [3] of 6.2 µg/mL (≈ 22.9 µM).

`Fc1ccc2[nH]c(CCC3CCCCC3)nc2c1` was tested, and the MIC [1] was 3.1 µg/mL (≈ 12.6 µM), the MIC [2] was 3.1 µg/mL (≈ 12.6 µM) and the MIC [3] was 3.1 µg/mL (≈ 12.6 µM).

Work on `Clc1ccc2[nH]c(-c3cc(-c4ccccc4)ccn3)nc2c1` yielded an MIC [1] of 12.5 µg/mL (≈ 40.9 µM), an MIC [2] of 12.5 µg/mL (≈ 40.9 µM) and an MIC [3] of 6.2 µg/mL (≈ 20.3 µM).

Work on `Cc1cc2nc(CCCc3ccccc3)[nH]c2cc1C` yielded an MIC [1] of 6.2 µg/mL (≈ 23.5 µM), an MIC [2] of 6.2 µg/mL (≈ 23.5 µM) and an MIC [3] of 6.2 µg/mL (≈ 23.5 µM).

In the case of `Cc1ccc2[nH]c(CCCc3ccccc3)nc2c1`, the MIC [1] is reported as 25 µg/mL (≈ 99.9 µM), the MIC [2] is reported as 6.2 µg/mL (≈ 24.8 µM) and the MIC [3] is reported as 100 µg/mL (≈ 399 µM).

`Cc1ccc2[nH]c(-c3cc(-c4ccccc4)ccn3)nc2c1` showed an MIC [1] of 3.1 µg/mL (≈ 10.9 µM), an MIC [2] of 6.2 µg/mL (≈ 21.7 µM) and an MIC [3] of 3.1 µg/mL (≈ 10.9 µM).

With `CO[C@H]1/C=C/O[C@@]2(C)Oc3c(C)c(O)c4c(O)c(c(/C=N/N5CCN(C)CC5)c(O)c4c3C2=O)NC(=O)/C(C)=C\C=C\[C@H](C)[C@H](O)[C@@H](C)[C@@H](O)[C@@H](C)[C@H](OC(C)=O)[C@@H]1C` [RIFAMPIN] the MIC [1] was 1.2 µg/mL (≈ 1.46 µM), the MIC [2] was 1.2 µg/mL (≈ 1.46 µM) and the MIC [3] was 2.5 µg/mL (≈ 3.04 µM).

`Cc1ccc2[nH]c(CCC3CCCCC3)nc2c1` showed an MIC [1] of 1.5 µg/mL (≈ 6.19 µM), an MIC [2] of 1.5 µg/mL (≈ 6.19 µM) and an MIC [3] of 1.5 µg/mL (≈ 6.19 µM).

In the case of `Brc1cnc2[nH]c(-c3cc(-c4ccccc4)ccn3)nc2c1`, the MIC [1] is reported as 25 µg/mL (≈ 71.2 µM), the MIC [2] is reported as 25 µg/mL (≈ 71.2 µM) and the MIC [3] is reported as 25 µg/mL (≈ 71.2 µM).

`Clc1cc2nc(CCCC3CCCCC3)[nH]c2cc1Cl` gave an MIC [1] of 12.5 µg/mL (≈ 40.2 µM), an MIC [2] of 6.2 µg/mL (≈ 19.9 µM) and an MIC [3] of 6.2 µg/mL (≈ 19.9 µM).

`Fc1ccc2[nH]c(CCCc3ccccc3)nc2c1` showed an MIC [1] of 12.5 µg/mL (≈ 49.2 µM), an MIC [2] of 50 µg/mL (≈ 197 µM) and an MIC [3] of 50 µg/mL (≈ 197 µM).

In the case of `Cc1cc2nc(CCC3CCCCC3)[nH]c2cc1C`, the IC50 (A549) is reported as 11.2 µM, the MIC [1] is reported as 0.75 µg/mL (≈ 2.93 µM) and the MIC [2] is reported as 0.75 µg/mL (≈ 2.93 µM). It also gave an MIC [3] of 0.75 µg/mL (≈ 2.93 µM) and an IC50 (LLC-PK1) of 43.9 µM.

Compound `Brc1ccc2[nH]c(CCC3CCCCC3)nc2c1` has an IC50 (A549) of 13.4 µM, an MIC [1] of 0.75 µg/mL (≈ 2.44 µM) and an MIC [2] of 0.75 µg/mL (≈ 2.44 µM). It also gave an MIC [3] of 0.75 µg/mL (≈ 2.44 µM) and an IC50 (LLC-PK1) of 32.6 µM.

`O=[N+]([O-])c1ccc2[nH]c(CCC3CCCCC3)nc2c1` was tested, and the MIC [1] was 3.1 µg/mL (≈ 11.3 µM), the MIC [2] was 3.1 µg/mL (≈ 11.3 µM) and the MIC [3] was 3.1 µg/mL (≈ 11.3 µM).

With `Fc1ccc2[nH]c(CCCC3CCCCC3)nc2c1` the MIC [1] was 6.2 µg/mL (≈ 23.8 µM), the MIC [2] was 6.2 µg/mL (≈ 23.8 µM) and the MIC [3] was 6.2 µg/mL (≈ 23.8 µM).

Work on `NNC(=O)c1ccncc1` [ISONIAZID] yielded an MIC [1] of 12.5 µg/mL (≈ 91.1 µM), an MIC [2] of 12.5 µg/mL (≈ 91.1 µM) and an MIC [3] of 25 µg/mL (≈ 182 µM).

`Cc1cc2nc(CCCC3CCCCC3)[nH]c2cc1C` was tested, and the MIC [1] was 25 µg/mL (≈ 92.4 µM), the MIC [2] was 6.2 µg/mL (≈ 22.9 µM) and the MIC [3] was 6.2 µg/mL (≈ 22.9 µM).

In the case of `NC(=O)c1cnccn1` [PYRAZINAMIDE], the MIC [1] is reported as 25 µg/mL (≈ 203 µM), the MIC [2] is reported as 25 µg/mL (≈ 203 µM) and the MIC [3] is reported as greater than 400 µg/mL.

`Fc1ccc2[nH]c(-c3cc(-c4ccccc4)ccn3)nc2c1` showed an MIC [1] of 6.2 µg/mL (≈ 21.4 µM), an MIC [2] of 12.5 µg/mL (≈ 43.2 µM) and an MIC [3] of 6.2 µg/mL (≈ 21.4 µM).

Work on `c1ccc(-c2ccnc(-c3nc4cccnc4[nH]3)c2)cc1` yielded an MIC [1] of 12.5 µg/mL (≈ 45.9 µM), an MIC [2] of 12.5 µg/mL (≈ 45.9 µM) and an MIC [3] of 12.5 µg/mL (≈ 45.9 µM).

Compound `Clc1cc2nc(CCCc3ccccc3)[nH]c2cc1Cl` has an MIC [1] of 6.2 µg/mL (≈ 20.3 µM), an MIC [2] of 6.2 µg/mL (≈ 20.3 µM) and an MIC [3] of 6.2 µg/mL (≈ 20.3 µM).

For `c1ccc(-c2ccnc(-c3nc4ccncc4[nH]3)c2)cc1`, the MIC [1] was 12.5 µg/mL (≈ 45.9 µM), the MIC [2] was 12.5 µg/mL (≈ 45.9 µM) and the MIC [3] was 3.1 µg/mL (≈ 11.4 µM).

`Brc1ccc2[nH]c(-c3cc(-c4ccccc4)ccn3)nc2c1` showed an MIC [1] of 12.5 µg/mL (≈ 35.7 µM), an MIC [2] of 12.5 µg/mL (≈ 35.7 µM) and an MIC [3] of 6.5 µg/mL (≈ 18.6 µM).

For `Clc1ccc2[nH]c(CCC3CCCCC3)nc2c1`, the IC50 (A549) was 10.9 µM, the MIC [1] was 0.75 µg/mL (≈ 2.85 µM) and the MIC [2] was 0.75 µg/mL (≈ 2.85 µM). It also gave an MIC [3] of 0.75 µg/mL (≈ 2.85 µM) and an IC50 (LLC-PK1) of 17.1 µM.

`O=S(=O)(c1ccccc1)n1c(CCCc2ccccc2)nc2cc(F)ccc21` was tested, and the MIC [1] was 100 µg/mL (≈ 254 µM), the MIC [2] was 100 µg/mL (≈ 254 µM) and the MIC [3] was 50 µg/mL (≈ 127 µM).

`CS(=O)(=O)n1c(CCCc2ccccc2)nc2cc(F)ccc21` was tested, and the MIC [1] was 50 µg/mL (≈ 150 µM), the MIC [2] was 50 µg/mL (≈ 150 µM) and the MIC [3] was 50 µg/mL (≈ 150 µM).

Source: ChEMBL document CHEMBL3352568, “Synthesis and evaluation of in vitro antimycobacterial activity of novel 1H-benzo[d]imidazole derivatives and analogues” (Eur J Med Chem, 2015)
